Test results reported in ChEMBL document CHEMBL4373678, “Development of hydroxamate-based histone deacetylase inhibitors of bis-substituted aromatic amides with antitumor activities” (Medchemcomm, 2019).
Calls of active or inactive are those of the source. The rule behind the calls is not given here.

Columns and labels:
Homo sapiens = species: Homo sapiens; details: at 0.5 µM;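 also: HDAC activity measured in a nuclear extract, with percent inhibition expressed against control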
A549 [1] = test: Induction of cell cycle arrest in human A549 cells assessed as accumulation at G2/M phase at 5 uM after 24 hrs by PI/RNaseA staining based flow cytometry analysis relative to control; format: functional
Summary of the method: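 A549 cells treated for 24 h, with vehicle as control. Cells were fixed in 70% ice-cold ethanol overnight at −20 °C, then stained with PI containing RNase A for 30 min at 37 °C. DNA content was read by flow cytometry. Mean ± SD of phase percentages from three independent experiments.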

A549 [2] = test: Induction of apoptosis in human A549 cells assessed as viable cells at 5 uM after 72 hrs by Annexin V-phycoerythrin/7-AAD staining based flow cytometric analysis (reference value: 96.57%); format: functional
A549 [3] = test: Induction of apoptosis in human A549 cells assessed as early apoptotic cells at 5 uM after 72 hrs by Annexin V-phycoerythrin/7-AAD staining based flow cytometric analysis (reference value: 1.13%); format: functional
A549 [4] = test: Induction of apoptosis in human A549 cells assessed as late apoptotic cells at 5 uM after 72 hrs by Annexin V-phycoerythrin/7-AAD staining based flow cytometric analysis (reference value: 1.84%); format: functional
A549 [5] = test: Induction of apoptosis in human A549 cells assessed as necrotic cells at 5 uM after 72 hrs by Annexin V-phycoerythrin/7-AAD staining based flow cytometric analysis (reference value: 0.45%); format: functional
Histone deacetylase 1 [6] = molecular target: T1, Histone deacetylase 1 (Homo sapiens, UniProt Q13547); test: Inhibition of recombinant HDAC1 (unknown origin) expressed in baculovirus expression system using Ac-peptide-AMC as substrate preincubated for 15 mins followed by substrate addition by fluorescence based protease coupled assay
Histone deacetylase 1 [7] = molecular target: T1, Histone deacetylase 1; test: Potency index, ratio of SAHA IC50 to compound IC50 for inhibition of recombinant HDAC1 (unknown origin) expressed in baculovirus expression system
MDA-MB-231 = test: Antiproliferative activity against human MDA-MB-231 cells assessed as reduction in cell viability after 48 hrs by SRB assay; format: functional, cell-based; details: MDA-MB-231, 48 h
MCF7 = test: Antiproliferative activity against human MCF7 cells assessed as reduction in cell viability after 48 hrs by SRB assay; format: functional, cell-based; details: MCF7, 48 h
A549 [8] = test: Antiproliferative activity against human A549 cells assessed as reduction in cell viability after 48 hrs by SRB assay; format: functional, cell-based; details: A549, 48 h
Summary of the method: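 A549 cells in RPMI 1640 with 10% FBS at 37 °C, 5% CO₂, seeded 24 h before treatment at various concentrations. Cells were fixed with 10% TCA for 1 h at 4 °C and stained with 0.4% SRB for 5 min at room temperature. After 1% acetic acid washes, dye was dissolved in 10 mM Tris and A540 read. IC50 from three independent experiments in triplicate, mean ± SD.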

MCF-10A = test: Cytotoxicity against human MCF10A cells assessed as reduction in cell viability after 48 hrs by SRB assay; format: ADME, cell-based
[9] = Cytotoxicity against human MCF10F cells assessed as reduction in cell viability after 48 hrs by SRB assay; format: ADME, cell-based; details: MCF-10F
BEAS-2B = test: Cytotoxicity against human BEAS2B cells assessed as reduction in cell viability after 48 hrs by SRB assay; format: ADME, cell-based
A549 [10] = test: Inhibition of colony formation in human A549 cells at 1 to 2.5 uM after 7 days by crystal violet staining based assay; format: functional, cell-based
Summary of the method: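 A549 cells plated at 800 per 35 mm dish and treated for one week, with medium replenished every 24 h. Cells were washed with PBS, fixed in methanol and stained with 1% crystal violet for 15 min. Colonies were counted. Triplicate, repeated three times.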

A549 [11] = test: Antimetastatic activity in human A549 cells reduction in cell migration after 24 hrs by wound healing assay; format: functional, cell-based
Summary of the method: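 A549 cells (1.5x10⁵) plated in 6-well dishes and grown overnight to confluent monolayers. Monolayers were wounded with a pipette tip, then treated at various concentrations for 24 h. Wounds were photographed at 0, 12 and 24 h and migration distance measured. Result is % wound closure relative to 0 h. Triplicate, repeated three times.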

Histone deacetylase 1 [12] = molecular target: T1, Histone deacetylase 1; test: Inhibition of HDAC1 in human A549 cells assessed as increase in H3 acetylation after 24 hrs by immunoblot analysis; format: cell-based
Summary of the method: (§1)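 A549 cells exposed to 1.0, 2.5 and 5.0 µM for 24 h, then immunoblotted for acetylated histone H3 and H4. RIPA lysates (35 µg) run on 15% SDS-PAGE and transferred to PVDF. Primary antibody 1:1000 overnight at 4 °C, HRP secondary 1:20000, ECL. Densitometry relative to β-actin; three independent experiments.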

Histone deacetylase 1 [13] = molecular target: T1, Histone deacetylase 1; test: Inhibition of HDAC1 in human A549 cells assessed as increase in H4 acetylation after 24 hrs by immunoblot analysis; format: cell-based
Summary of the method: as §1

A549 [14] = test: Induction of G2/M cell cycle arrest in human A549 cells assessed as decrease in CDK1 expression at 1 to 2.5 uM by Western blot analysis; format: functional, cell-based
Summary of the method: (§2)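 Cell-cycle arm: A549 whole-cell lysates probed for CDK1 and cyclin B. Lysis in RIPA buffer; 35 µg protein run on 15% SDS-PAGE and blotted to PVDF. Blocked in 5% milk/PBST; primary antibody 1:1000 at 4 °C overnight, HRP secondary 1:20000 for 1 h at room temperature, ECL detection. Densitometry relative to β-actin; three separate experiments.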

A549 [15] = test: Induction of G2/M cell cycle arrest in human A549 cells assessed as decrease in CyclinB1 expression at 1 to 2.5 uM by Western blot analysis; format: functional, cell-based
Summary of the method: as §2

A549 [16] = test: Induction of apoptosis in human A549 cells assessed as viable cells at 1 uM after 72 hrs by Annexin V-phycoerythrin/7-AAD staining based flow cytometric analysis (reference value: 96.57%); format: functional; details: A549, 72 h, read-out: Activity
A549 [17] = test: Induction of apoptosis in human A549 cells assessed as early apoptotic cells at 1 uM after 72 hrs by Annexin V-phycoerythrin/7-AAD staining based flow cytometric analysis (reference value: 1.13%); format: functional
A549 [18] = test: Induction of apoptosis in human A549 cells assessed as late apoptotic cells at 1 uM after 72 hrs by Annexin V-phycoerythrin/7-AAD staining based flow cytometric analysis (reference value: 1.84%); format: functional
A549 [19] = test: Induction of apoptosis in human A549 cells assessed as necrotic cells at 1 uM after 72 hrs by Annexin V-phycoerythrin/7-AAD staining based flow cytometric analysis (reference value: 0.45%); format: functional
A549 [20] = test: Induction of apoptosis in human A549 cells assessed as viable cells at 2.5 uM after 72 hrs by Annexin V-phycoerythrin/7-AAD staining based flow cytometric analysis (reference value: 96.57%); format: functional; details: A549, 72 h, read-out: Activity
A549 [21] = test: Induction of apoptosis in human A549 cells assessed as early apoptotic cells at 2.5 uM after 72 hrs by Annexin V-phycoerythrin/7-AAD staining based flow cytometric analysis (reference value: 1.13%); format: functional
A549 [22] = test: Induction of apoptosis in human A549 cells assessed as late apoptotic cells at 2.5 uM after 72 hrs by Annexin V-phycoerythrin/7-AAD staining based flow cytometric analysis (reference value: 1.84%); format: functional
A549 [23] = test: Induction of apoptosis in human A549 cells assessed as necrotic cells at 2.5 uM after 72 hrs by Annexin V-phycoerythrin/7-AAD staining based flow cytometric analysis (reference value: 0.45%); format: functional
A549 [24] = test: Induction of apoptosis in human A549 cells assessed as increase in PARP cleavage at 1 to 5 uM after 48 hrs by Western blot analysis; format: functional, cell-based
Summary of the method: (§3)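 A549 cells treated at the indicated concentrations for 48 h, then blotted for cleaved caspase-3 and cleaved PARP. RIPA lysis; 35 µg protein on 15% SDS-PAGE, transferred to PVDF. Blocked in 5% milk/PBST; primary antibody 1:1000 overnight at 4 °C, HRP secondary 1:20000 for 1 h, ECL. Bands quantified by densitometry versus β-actin; three separate experiments.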

A549 [25] = test: Induction of apoptosis in human A549 cells assessed as increase in caspase-3 cleavage at 1 to 5 uM after 48 hrs by Western blot analysis; format: functional, cell-based
Summary of the method: as §3

A549 [26] = test: Induction of apoptosis in human A549 cells after 72 hrs by Annexin V-phycoerythrin/7-AAD staining based flow cytometric analysis; format: functional, cell-based

T1 sequence (Q13547 whole entry): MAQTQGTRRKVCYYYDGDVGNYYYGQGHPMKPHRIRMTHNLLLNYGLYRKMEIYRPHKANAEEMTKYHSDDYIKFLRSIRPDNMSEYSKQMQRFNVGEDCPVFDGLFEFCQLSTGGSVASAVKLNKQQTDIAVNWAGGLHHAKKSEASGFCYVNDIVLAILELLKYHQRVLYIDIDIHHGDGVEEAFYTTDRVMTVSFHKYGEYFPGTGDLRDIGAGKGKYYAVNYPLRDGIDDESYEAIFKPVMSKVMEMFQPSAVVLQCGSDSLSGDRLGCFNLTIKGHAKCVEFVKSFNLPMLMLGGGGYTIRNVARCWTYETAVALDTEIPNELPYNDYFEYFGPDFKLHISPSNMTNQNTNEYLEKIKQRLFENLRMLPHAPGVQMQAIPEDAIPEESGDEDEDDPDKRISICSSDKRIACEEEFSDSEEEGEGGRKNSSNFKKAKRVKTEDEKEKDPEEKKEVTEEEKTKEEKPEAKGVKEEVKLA

## CCNC(=O)c1cccc(CN(C(=O)CCCCCC(=O)NO)c2ccc(O)cc2)c1
Homo sapiens
  inhibition: 21%

## COc1ccccc1N(Cc1cccc(C(=O)NCCCCCc2ccccc2)c1)C(=O)CCCCCC(=O)NO
Homo sapiens
  inhibition: 16%

## COc1ccccc1N(Cc1cccc(C(=O)NCCc2ccc(F)cc2)c1)C(=O)CCCCCC(=O)NO
Homo sapiens
  inhibition: 39%

## CCN(CC)C(=O)c1cccc(CN(C(=O)CCCCCC(=O)NO)c2ccccc2OC)c1
Homo sapiens
  inhibition: 20%

## CCC(=O)Nc1cccc(CN(C(=O)CCCCCC(=O)NO)c2ccccc2OC)c1
Homo sapiens
  inhibition: 22%

## COc1ccccc1N(Cc1cccc(C(=O)NCCc2ccc(Cl)cc2)c1)C(=O)CCCCCC(=O)NO
Homo sapiens
  inhibition: 36%

## COc1ccccc1N(Cc1cccc(Br)c1)C(=O)CCCCCC(=O)NO
Homo sapiens
  inhibition: 21%

## COc1ccccc1N(Cc1cccc(NC(=O)Cc2ccccc2)c1)C(=O)CCCCCC(=O)NO
Homo sapiens
  inhibition: 37%

## CCNC(=O)c1cccc(CN(C(=O)CCCCCC(=O)NO)c2ccccc2OC)c1
Homo sapiens
  inhibition: 20%

## COc1ccccc1N(Cc1cccc(C(=O)NCCCCc2ccc(F)cc2)c1)C(=O)CCCCCC(=O)NO
Homo sapiens
  inhibition: 34%

## COc1ccc(CCNC(=O)c2cccc(CN(C(=O)CCCCCC(=O)NO)c3ccccc3OC)c2)cc1
Homo sapiens
  inhibition: 27%

## O=C(CCCCCCC(=O)Nc1ccccc1)NO [VORINOSTAT]
A549 [1]
  Activity: 24.97%
A549 [2]
  Activity: 23.22%
A549 [3]
  Activity: 16.78%
A549 [4]
  Activity: 58.86%
A549 [5]
  Activity: 1.15%

## COc1ccccc1N(Cc1cccc(C(=O)NCCCCCCc2ccccc2)c1)C(=O)CCCCCC(=O)NO
Homo sapiens
  inhibition: 4%

## COc1ccc(N(Cc2cccc(NC(=O)CCc3ccc(F)cc3)c2)C(=O)CCCCCC(=O)NO)cc1
Homo sapiens
  inhibition: 49%

## COc1ccccc1N(Cc1cccc(C(=O)NCc2ccccc2)c1)C(=O)CCCCCC(=O)NO
Homo sapiens
  inhibition: 38%

## COc1ccccc1N(Cc1cccc(C(=O)NCCCCc2ccccc2)c1)C(=O)CCCCCC(=O)NO
Homo sapiens
  inhibition: 15%

## COc1ccccc1N(Cc1cccc(C(=O)NCCc2ccccc2)c1)C(=O)CCCCCC(=O)NO
Homo sapiens
  inhibition: 38%

## CCNC(=O)c1cccc(CN(C(=O)CCCCCC(=O)NO)c2ccc(OC)cc2)c1
Histone deacetylase 1 [6]
  IC50: 0.0022 µM
Histone deacetylase 1 [7]
  Ratio IC50: 11.4
MDA-MB-231
  IC50: 6.87 µM
MCF7
  IC50: 6.96 µM
A549 [8]
  IC50: 2.13 µM
MCF-10A
  IC50: > 100 µM
[9]
  IC50: > 100 µM
BEAS-2B
  IC50: > 100 µM
A549 [10]
  inhibition: Active
A549 [11]
  Activity: Dose-dependent effect
Histone deacetylase 1 [12]
  inhibition: Dose-dependent effect
Histone deacetylase 1 [13]
  inhibition: Dose-dependent effect
A549 [1]
  Activity: 40.3%
A549 [14]
  Activity: Active
A549 [15]
  Activity: Active
A549 [2]; Homo sapiens, A549, 72 h, read-out: Activity
  viability at 5 µM: 17.7%
A549 [3]
  Activity: 23.85%
A549 [4]
  Activity: 57.6%
A549 [5]
  Activity: 0.89%
A549 [16]
  viability at 1 µM: 69.1%
A549 [17]
  Activity: 21.86%
A549 [18]
  Activity: 8.17%
A549 [19]
  Activity: 0.86%
A549 [20]
  viability at 2.5 µM: 42%
A549 [21]
  Activity: 29.35%
A549 [22]
  Activity: 27.09%
A549 [23]
  Activity: 1.54%
A549 [24]
  Activity: Active
A549 [25]
  Activity: Active
A549 [26]
  Activity: Dose-dependent effect
Homo sapiens
  inhibition: 51%

## COc1ccc(N(Cc2cccc(C(=O)NCCc3ccc(F)cc3)c2)C(=O)CCCCCC(=O)NO)cc1
Histone deacetylase 1 [6]
  IC50: 0.0023 µM
Histone deacetylase 1 [7]
  Ratio IC50: 10.9
MDA-MB-231
  IC50: 7.24 µM
MCF7
  IC50: 7.17 µM
A549 [8]
  IC50: 4.05 µM
MCF-10A
  IC50: > 50 µM
[9]
  IC50: > 50 µM
BEAS-2B
  IC50: > 20 µM
Homo sapiens
  inhibition: 53%
